Data from ChEMBL document CHEMBL1146066, “4-quinolone derivatives: high-affinity ligands at the benzodiazepine site of brain GABA A receptors. synthesis, pharmacology, and pharmacophore modeling” (J Med Chem, 2006).

Experiments:
[1] = biological target: GABA-A receptor; anion channel; test: Displacement of [3H]flumazenil from GABA-A receptor in rat cortical membranes; type: cell membranes, Membrane
In short: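 Rat cortex was homogenized in Tris-HCl, washed by centrifugation, incubated 30 min at 37 °C, and stored frozen. Assays used ca. 50 µg protein per 0.55 mL in Tris-citrate 50 mM pH 7.1 with 1 nM [3H]flumazenil for 40 min on ice, then filtered. Nonspecific binding came from 1 µM clonazepam.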

[2] = Selectivity for human GABA-Aalpha1 receptor plus beta-2-gamma-2 over GABA-Aalpha3 receptor plus beta2gamma2
[3] = biological target: T1, GABA A receptor alpha-3/beta-2/gamma-2 (Homo sapiens, UniProt P18507+P34903+P47870); test: Displacement of [3H]Flumazenil from human GABA-Aalpha3 receptor plus beta-2-gamma-2 expressed in HEK293 cells; type: cell-based
T1 sequence (P47870 whole entry): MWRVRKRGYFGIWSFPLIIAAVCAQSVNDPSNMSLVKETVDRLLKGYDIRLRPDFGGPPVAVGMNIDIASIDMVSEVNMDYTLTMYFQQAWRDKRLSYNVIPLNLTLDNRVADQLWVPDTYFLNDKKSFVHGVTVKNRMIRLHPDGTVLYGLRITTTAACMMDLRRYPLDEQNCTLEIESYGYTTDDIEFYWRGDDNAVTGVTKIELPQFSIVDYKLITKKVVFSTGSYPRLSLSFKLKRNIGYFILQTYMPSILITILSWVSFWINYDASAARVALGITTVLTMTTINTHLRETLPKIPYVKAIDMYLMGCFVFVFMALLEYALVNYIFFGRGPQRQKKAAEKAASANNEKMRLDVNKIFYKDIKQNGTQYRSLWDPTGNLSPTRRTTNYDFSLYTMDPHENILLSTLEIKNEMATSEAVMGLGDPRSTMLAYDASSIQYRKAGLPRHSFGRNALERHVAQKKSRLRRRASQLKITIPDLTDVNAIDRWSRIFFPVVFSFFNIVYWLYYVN
T1 sequence (P18507 whole entry): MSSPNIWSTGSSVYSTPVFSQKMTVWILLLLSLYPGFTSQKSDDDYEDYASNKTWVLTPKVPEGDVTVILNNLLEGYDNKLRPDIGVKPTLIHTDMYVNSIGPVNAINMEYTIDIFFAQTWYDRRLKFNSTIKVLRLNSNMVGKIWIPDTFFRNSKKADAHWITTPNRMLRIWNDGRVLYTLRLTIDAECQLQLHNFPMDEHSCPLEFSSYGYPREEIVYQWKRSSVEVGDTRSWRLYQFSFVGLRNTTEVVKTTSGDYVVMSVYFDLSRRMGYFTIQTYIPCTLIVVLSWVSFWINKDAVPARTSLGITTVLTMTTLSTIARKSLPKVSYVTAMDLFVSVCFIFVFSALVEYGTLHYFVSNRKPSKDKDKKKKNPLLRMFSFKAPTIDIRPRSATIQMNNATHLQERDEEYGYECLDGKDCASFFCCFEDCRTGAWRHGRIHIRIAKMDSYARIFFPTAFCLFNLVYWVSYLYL
T1 sequence (P34903 whole entry): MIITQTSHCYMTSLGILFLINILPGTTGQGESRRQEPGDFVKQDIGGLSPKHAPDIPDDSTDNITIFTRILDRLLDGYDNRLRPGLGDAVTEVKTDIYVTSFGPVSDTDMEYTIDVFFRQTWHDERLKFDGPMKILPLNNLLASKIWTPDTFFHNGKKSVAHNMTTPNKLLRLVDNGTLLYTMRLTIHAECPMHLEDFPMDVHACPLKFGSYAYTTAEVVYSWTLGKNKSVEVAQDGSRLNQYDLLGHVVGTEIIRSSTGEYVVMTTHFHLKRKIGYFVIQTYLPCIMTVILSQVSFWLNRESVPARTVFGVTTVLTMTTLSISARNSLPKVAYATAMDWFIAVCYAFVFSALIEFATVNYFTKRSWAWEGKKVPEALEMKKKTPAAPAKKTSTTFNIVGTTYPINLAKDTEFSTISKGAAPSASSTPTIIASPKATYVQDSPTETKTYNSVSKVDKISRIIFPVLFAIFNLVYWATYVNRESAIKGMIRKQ
In short: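 Membranes of HEK 293 cells carrying human α1β2γ2S or α3β2γ2S GABAA receptors, ca. 25 µg protein per 0.55 mL assay in Tris-citrate 50 mM pH 7.1. Incubated with 1 nM [3H]flumazenil (87 Ci/mmol) and test substance at 0-4 °C for 40 min, then filtered on GF/C and washed. Nonspecific binding taken with 1 µM clonazepam.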

[4] = biological target: GABA A receptor alpha-1/beta-2/gamma-2 (Homo sapiens); test: Displacement of [3H]Flumazenil from human GABA-Aalpha1 receptor plus beta-2-gamma-2 expressed in HEK293 cells

Row | Structure (SMILES) | Ki [1] | other results
1 | CCCCOC(=O)c1cnc2ccc(CC)cc2c1O | 13 nM | –
2 | CCc1ccc2ncc(C(=O)OC3CCCC3)c(O)c2c1 | 19 nM | –
3 | CCOC(=O)c1c[nH]c2ccc(Cc3ccccc3)cc2c1=O | – | Ratio Ki [2]: 27
4 | CCc1ccc2ncc(C(=O)OC(C)C)c(O)c2c1 | 214 nM | –
5 | CCc1ccc2ncc(C(=O)OCC(CC)CC)c(O)c2c1 | 92 nM | –
6 | CCc1ccc2ncc(C(=O)OC(C)CC(C)C)c(O)c2c1 (stereo unspecified) | 295 nM | –
7 | CCCOC(=O)c1cnc2ccc(CC)cc2c1O | 1.8 nM | –
8 | CCCCOC(=O)c1cnc2ccccc2c1O | 54 nM | –
9 | CCOC(=O)c1cnc2ccc(Br)cc2c1O | 16 nM | Ki [3]: 26 nM; Ratio Ki [2]: 2; Ki [4]: 14 nM
10 | CCOC(=O)c1cnc2ccnn2c1O | > 10000 nM | –
11 | CCOC(=O)c1cnc2cc(C)nn2c1O | > 10000 nM | –
12 | CCc1ccc2ncc(C(=O)O)c(O)c2c1 | 208 nM | –
13 | CCc1ccc2ncc(C(=O)OCCC(C)C)c(O)c2c1 | 28 nM | Ki [3]: 89 nM; Ratio Ki [2]: 22; Ki [4]: 4.1 nM
14 | CCc1ccc2ncc(C(=O)OC(CC)CC)c(O)c2c1 | 2600 nM | –
15 | CCCCNC(=O)c1cnc2ccc(CC)cc2c1O | 0.54 nM | –
16 | CCOC(=O)c1cnc2ccc(C(F)(F)F)cc2c1O | 122 nM | –
17 | CCOC(=O)c1cnc2ccc(Cc3ccccc3)cc2c1O | 1.4 nM | Ki [3]: 7.2 nM; Ki [4]: 0.27 nM
18 | CCCNC(=O)c1cnc2ccc(Cc3ccccc3)cc2c1O | 0.048 nM | –
19 | CCCNC(=O)c1cnc2ccc(CC)cc2c1O | 0.26 nM | –
20 | CCCOC(=O)c1cnc2ccc(Cc3ccccc3)cc2c1O | 0.17 nM | –
21 | CCOC(=O)c1c(C)nc2ccc(Br)cc2c1O | 4200 nM | –
22 | CCOC(=O)c1cnc2ccc(CC)cc2c1O | 20 nM | –
23 | CCCc1ccc2ncc(C(=O)OCC)c(O)c2c1 | 17 nM | –
24 | CCCOC(=O)c1cnc2cc(C)nn2c1O | 870 nM | –
25 | CCc1ccc2ncc(C(=O)OCC(C)CC)c(O)c2c1 (stereo unspecified) | 28 nM | –
26 | CCOC(=O)c1cnc2ccc(C(C)C)cc2c1O | 15 nM | –
27 | CCOC(=O)c1cnc2ccccc2c1O | 78 nM | –
28 | CCCCCOC(=O)c1cnc2ccc(CC)cc2c1O | 35 nM | –
